# Most compounds without a hit are left out; they make up all but 2.3% or so of the library.
# C2C12 statin: protects C2C12 myotubes from simvastatin toxicity. rescue of ATP level, % at 7.49 µM. 330,000 tested, 0.78% active. AID 602340. ATP luminescence, 48 h; scaled: DMSO 0, geranylgeraniol control 100;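 active means mean ATP rescue above about 67%, or every replicate alone reaching that limit, limit read from the data, passing the limit was not always enough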;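 further: myotubes were challenged with 10 µM simvastatin during compound exposure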
# Cneo AK release: causes C. neoformans cell lysis; adenylate kinase release luminescence, 4 h; normalised: neutral wells 0, clomiphene wells 100; lysis activity, % at 15 µM; 360,000 tested, 0.2% active;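 active means mean lysis activity across replicates of at least 80%, whatever share of replicates individually reach that level; inactive means mean lysis activity below 80%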
#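 Material: C. neoformans cells; Schedule: 4 h static compound exposure, 37 °C, read 1 h post-reagent; Measured by: adenylate kinase release luminescence; Read-out: signal increase indicating cell lysis; Controls: Clomiphene as positive lysis control.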
# PDI turbidity: blocks human protein disulfide isomerase activity. AID 588391. inhibition, % at 10 µM. PDI insulin aggregation turbidity, A650, 90 min. P07237. 350,000 tested, 0.052% active;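 active means mean inhibition across replicates of 30% or more, whatever share of single replicates reach that level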
# DENV2 CPE rescue: protects cells from dengue virus 2 cytopathic effect; DENV2-infected cells, cytopathic effect rescue, plate reader; CPE inhibition, % at 9.99 µM; 350,000 tested, 1.7% active; AID 651640; in the data active means CPE inhibition above about 20%, passing the limit was not always enough; tested in BHK-21 cells
# CFTR F508del cor: correctors of CFTR F508del function in bronchial epithelial cells. CFBE cells, YFP halide quenching; stimulated with forskolin plus potentiator P3; % fluorescence drop versus neutral controls. activity (quench increase), % at 7.58 µM. 350,000 tested, 0.36% active;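 active means mean added fluorescence quench of at least 8% versus neutral control, with both replicates also reaching 8%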;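 further: cells transiently co-express mutant CFTR-F508del with the halide-sensitive YFP; corrector assay measuring rescue of mutant channel to the surface after 24 h compound exposure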
# ERp5 block: inhibitors of human ERp5; ERp5 insulin aggregation, absorbance 650 nm, 90 min; inhibition, % at 9.99 µM; 350,000 tested, 0.05% active; AID 651711;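 active means mean replicate inhibition above about 25%, with every replicate also reaching it, limit read from the data, passing the limit was not always enough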
# Target sequence (Q15084 whole entry, looked up): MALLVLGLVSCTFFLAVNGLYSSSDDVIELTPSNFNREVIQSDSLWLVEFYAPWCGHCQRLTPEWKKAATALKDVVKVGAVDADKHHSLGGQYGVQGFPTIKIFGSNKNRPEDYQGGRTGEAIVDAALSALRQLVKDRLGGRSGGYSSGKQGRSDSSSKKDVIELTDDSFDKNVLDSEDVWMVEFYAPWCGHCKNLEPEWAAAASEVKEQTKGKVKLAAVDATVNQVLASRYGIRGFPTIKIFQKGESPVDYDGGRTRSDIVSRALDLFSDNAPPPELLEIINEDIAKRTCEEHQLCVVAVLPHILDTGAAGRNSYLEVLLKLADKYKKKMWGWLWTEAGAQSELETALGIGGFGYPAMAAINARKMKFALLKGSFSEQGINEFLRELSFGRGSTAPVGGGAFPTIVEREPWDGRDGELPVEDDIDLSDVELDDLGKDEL
# Numbers stand for hits; i = inactive; nt = no result given.
SMILES,C2C12 statin,Cneo AK release,PDI turbidity,DENV2 CPE rescue,CFTR F508del cor,ERp5 block
C[C@@H]1CN([C@@H](C)CO)C(=O)c2cc(NS(=O)(=O)c3ccc(Cl)cc3)ccc2O[C@@H](C)CCCCO[C@H]1CN(C)C(=O)c1ccccc1,nt,i,nt,i,i,i
S=C(NCc1ccco1)NCC1CCCO1 (stereo not drawn),i,i,i,i,11,i
CO[C@@H]1CC[C@H]2CCN(C)C(=O)C[C@H](c3ccccc3)CN(C)C(=O)c3cc(C#N)ccc3OC[C@@H]1O2,i,i,nt,52,nt,i
Cc1noc(C)c1S(=O)(=O)N(C)C[C@H]1OCCCC[C@@H](C)Oc2ccc(NC(=O)Nc3cccc4ccccc34)cc2C(=O)N([C@@H](C)CO)C[C@@H]1C,nt,i,nt,i,i,i
Cc1ccc(CNC(=O)c2ccc3c(=O)c(O)c(-c4ccc(C)cc4)[nH]c3c2)cc1,i,i,i,nt,14,i
C[C@@H]1CN([C@H](C)CO)C(=O)c2cc(C#CC(C)(C)O)cnc2O[C@@H]1CN(C)C(=O)C1CCOCC1,i,i,nt,i,i,i
COCC#Cc1cnc2c(c1)C(=O)N([C@@H](C)CO)C[C@@H](C)[C@@H](CN(C)C(=O)NC1CCCC1)O2,i,i,nt,i,i,i
COc1ccccc1-c1cn(CC[C@@H]2CC[C@H](NC(=O)Cc3ccccn3)[C@@H](CO)O2)nn1,i,i,nt,i,i,i
COc1ccc(S(=O)(=O)Nc2ccc3c(c2)CC(=O)N([C@H](C)CO)C[C@@H](C)[C@H](CN(C)C(=O)NC(C)C)O3)cc1,i,i,nt,i,i,i
COc1ccc(C2CC(C(F)(F)F)n3nc(C(=O)NCCN4CCOCC4)cc3N2)cc1 (stereo not drawn),90,i,i,nt,nt,nt
CNC(=O)C[C@H]1CC[C@H]2[C@@H](COc3ccc(NC(=O)c4ccc(F)c(F)c4)cc3C(=O)N2C)O1,i,i,nt,52.1,i,i
COc1ccc(C2=Nc3ccccc3N(C(=O)c3ccncc3)C2C(=O)NC(C)C)cc1 (stereo not drawn),nt,nt,nt,59,i,i
COc1ccc(C2c3ccc(O)cc3Oc3ncn(CCCO)c(=N)c32)cc1 (stereo not drawn),nt,i,43.5,i,i,i
C[C@@H]1CN([C@@H](C)CO)C(=O)Cc2cc(NC(=O)CCN3CCOCC3)ccc2O[C@@H]1CN(C)C,i,i,nt,i,i,i
CC(C)NC(=O)N1[C@H](CO)[C@H]2c3ccccc3N(C(=O)Nc3ccc(F)cc3)C[C@H]21,i,i,nt,27.0,i,i
C[C@H](CO)N1C[C@H](C)[C@@H](CN(C)Cc2ccc(Cl)c(Cl)c2)Oc2c(NC(=O)CCC(F)(F)F)cccc2C1=O,i,i,i,22.4,i,i
CC1(C)CC(=O)C2=C(C1)Nc1cc3c(cc1C2c1ccc2c(c1)OCO2)OCO3 (stereo not drawn),i,i,nt,38,i,i
COc1cc(C(=O)N2CCC(C(N)=O)CC2)ccc1OCc1c(C)noc1C,nt,nt,i,i,9.4,i
COc1ccc(-c2oc(=O)c3cc(OC)c(OC)cc3c2/C=C/c2cccc([N+](=O)[O-])c2)cc1,i,i,i,34,i,i
CC(C)C[C@H]1COCc2cn(nn2)CC[C@@H](Cc2ccccc2)C(=O)N1,nt,i,nt,i,nt,i
CCOC(=O)C[C@@H]1OC[C@H](Cc2ccccc2)N1S(=O)(=O)c1ccc(C)cc1,nt,nt,nt,i,i,i
CC1=C/C(=C\C=C(C#N)C#N)N(C)c2ccccc21,nt,i,i,i,10,i
COc1ccc(C(=O)N2CCN(C(=O)c3cc(OC)c(OC)c(OC)c3)CC2)cc1,108,i,i,nt,nt,nt
Oc1ccc(-c2cn3c(n2)SCC3)cc1,97,i,i,nt,nt,nt
C[C@@H](C(=O)N(C)C[C@@H]1OCc2ccccc2-c2ccccc2C(=O)N([C@@H](C)CO)C[C@@H]1C)c1ccccc1,nt,i,nt,i,i,i
C[C@@H]1CN([C@@H](C)CO)C(=O)c2cccc(NS(=O)(=O)c3ccc(F)cc3)c2O[C@H]1CN(C)C(=O)Nc1ccccc1,i,i,nt,i,i,i

# High-throughput results from PubChem.
